hERG rescue – hERG (human) protection from proarrhythmic block; Q12809; CHO-hERG, FluxOR thallium flux, dofetilide IC70 present; activation (rescue from dofetilide block), less the hit threshold, % at 10 µM; hit rate 0.51% among 310,000;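 active = activation above the mean of controls blocked by dofetilide plus 5 SD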;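 also: thallium influx through hERG after potassium depolarization seen as dye fluorescence rise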
KCNK9 block – blocks the human KCNK9 two-pore domain potassium channel; HEK293 KCNK9, FluxOR thallium flux fluorescence; hits give low values; B-score at 10 µM; hit rate 1.2% among 310,000; AID 488922;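 active = ratio B-score over 3 SD below the library mean, with starting fluorescence within 5 SD of its mean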;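 also: negative B-score means less thallium flux so channel inhibition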
Kir21 inh – inhibitors of mouse Kir2.1 inward-rectifier potassium channel; P35561; HEK293-Kir2.1, FluxOR thallium flux fluorescence; hits give low values; B-score at 10 µM; hit rate 0.85% among 310,000;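 active = fluorescence ratio B-score at or below minus 3 SD of library scores, with starting-brightness B-score within 2 SD, cut at about -4.2 in these data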;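 also: channel flux triggered by added potassium and thallium sulfate stimulus; B-score of peak minus minimum fluorescence over baseline after thallium stimulus; more negative B-score means stronger Kir2.1 block with less thallium influx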
KCNQ1 block – inhibitors of human KCNQ1 potassium channel. B-score at 10 µM. P51787. hit rate 1.3% among 310,000. CHO-K1 KCNQ1, FluxOR thallium flux fluorescence; hits give high values;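 active = compounds whose thallium flux B-score, printed positive for inhibition, exceeds three library SD while starting fluorescence stays within three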;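 also: channel opened by potassium depolarization with thallium stimulus after 20 min compound exposure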
KCNK3 block – human KCNK3 channel inhibition, primary screen. CHO-KCNK3 thallium flux, FluxOR fluorescence; hits give low values. hit rate 0.84% among 340,000. AID 602410. O14649. B-score at 10 µM;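 active = B-score under library mean minus 4 SD, starting fluorescence ratio at most library mean plus 5 SD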;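 also: more negative B-score means stronger inhibition of thallium flux through KCNK3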
KCNQ1 act – potentiators or activators of human KCNQ1 potassium channel. P51787. CHO-K1 KCNQ1, thallium flux FluxOR fluorescence; hits give high values. B-score at 10 µM. hit rate 0.35% among 310,000. AID 2648;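 active = fluorescence ratio B-score, a plate-corrected score, at least three library SD, with initial intensity B-score within 5 SD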
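assay system = KCNQ1-transfected CHO-K1 cells | medium = assay buffer with matched DMSO | probe or stimulus = depolarizing K+/Tl+ stimulus, K2SO4 and Tl2SO4 each 12.5 mM in 5x stock | dosing = single dose | incubation = dye 90 min, compound 20 min, room temperature | detection = kinetic FluxOR fluorescence, 10 s baseline plus 110 s post-stimulus | evaluation = ratio B score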
KCNK9 inh conf – human KCNK9 inhibitor confirmation; hit rate 43% among 4,900; HEK293 KCNK9 cells, FluxOR thallium flux fluorescence; AID 492992; inhibition, % at 10 µM; shares compounds with KCNK9 block;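 active = thallium signal inhibited by more than 5 SD of the compound-free buffer control wells, on both duplicate plates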;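 also: 0% = assay buffer control wells without compound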
Kir21 sel – tests whether KCNK9 modulators also affect mouse Kir2.1; shares compounds with KCNK9 block; Kir2.1 cells, FluxOR thallium flux fluorescence; inhibition, % at 10 µM; hit rate 4% among 4,900;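 active = thallium signal drop more than 5 SD beyond the mean of the no-compound control wells, seen in both duplicate plates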;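 also: signal is fluorescence rise after thallium addition divided by baseline fluorescence; plate controls were assay buffer only for no effect and full block by chlorpromazine control for full effect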
HEK293 Tl ctr – non-induced cell nonspecific activity of KCNK9 modulators | shares compounds with KCNK9 block | non-induced KCNK9-HEK293, FluxOR thallium flux | inhibition, % at 10 µM | hit rate 40% among 4,900 | AID 492997;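 active = thallium signal drop beyond 5 SD of the untreated control mean, on both duplicate plates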;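 also: plate controls were buffer only IC0 wells for no effect and SID17386958 at its maximal inhibitory level for full effect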
* = called active by the depositor; i = inactive; · = not tested or not shown. In the library only some 3.7% were active in any assay of this set; here they are far more common.

SMILES | hERG rescue | KCNK9 block | Kir21 inh | KCNQ1 block | KCNK3 block | KCNQ1 act | KCNK9 inh conf | Kir21 sel | HEK293 Tl ctr
CCCCN(C(=O)C1CCCC1)c1c(N)n(Cc2ccccc2)c(=O)[nH]c1=O | · | · | · | · | i | · | · | · | ·
CCOc1ccc(CCNC(=O)CSc2nnnn2C)cc1OCC | -8.0 | -13.4* | 0.36 | i | i | i | i | i | i
COc1cc(C)ccc1OCCOCCOc1cc(C)c(C)cc1Br | -10.6 | i | -1.03 | i | i | i | i | i | i
CS(=O)(=O)N1CCC(C(=O)NCc2ccc(F)cc2)CC1 | -3.4 | i | 0.46 | i | i | i | · | · | ·
Cc1ccc(C(=O)Nc2ccccc2-c2ccccc2)cc1S(=O)(=O)Nc1cccc(C)c1C | -6.9 | -9.39* | -0.31 | 6* | -11.2* | i | 40.5%* | i | 41.5%*
O=C(COc1ccc(Br)cc1)NC1CC1 | -12.8 | i | 0.89 | i | i | i | · | · | ·
O=C(CN1c2cccc3cccc(c23)S1(=O)=O)Nc1c(F)c(F)c(F)c(F)c1F | · | · | · | · | i | · | · | · | ·
O=C(CN1C(=O)CCC1=O)Nc1cccc(NC(=O)CN2C(=O)CCC2=O)c1 | -5.2 | i | 2.24 | i | i | i | · | · | ·
COc1ccc(C2=NOC(C)(c3nnc(Cc4ccccc4)o3)C2)cc1 (stereo not drawn) | -1.2 | i | 0.38 | i | i | i | · | · | ·
CCc1nc(Sc2nnnn2-c2ccccc2)c2c3c(sc2n1)CCCC3 | -5.4 | i | -1.5 | i | i | i | i | i | i
Cc1cc(N/N=C/c2ccc(F)cc2)nc(NCc2ccccc2)n1 | -20.8 | i | 0.56 | i | i | i | · | · | ·
O=C1CSC(=S)N1/N=C/c1cc(Br)c(O)c(Br)c1 | -32.8 | -9.83* | -9.01 | i | i | i | 64.0%* | 57.0%* | 70.5%*
O=S(=O)(Nc1nc(-c2sccc2Cl)cs1)c1cc(Cl)ccc1Cl | 47.3* | i | 1.32 | i | i | 47* | i | i | i
CC(C(=O)NCc1ccc(F)cc1)c1ccc([N+](=O)[O-])cc1 (stereo not drawn) | -4.7 | i | -0.53 | i | i | i | · | · | ·
COc1cccc(C(=O)C2CCCN(C/C=C/c3ccccc3OC)C2)c1 (stereo not drawn) | -32.7 | i | 0.02 | i | i | i | i | i | i
O=C(Nc1cccc(Cl)c1N1CCCC1)c1ccc(Br)o1 | -16.2 | -9.34* | -2.71 | i | i | i | 27.5%* | i | 32.0%*
Cn1nc(-c2ccc(N3CCCCC3)c(NC(=O)c3ccco3)c2)c2ccccc2c1=O | -13.0 | -15* | -0.43 | i | i | i | 73.0%* | i | 36.0%*
COc1ccc(OC)c(S(=O)(=O)NCC(c2cccs2)N2CCc3ccccc3C2)c1 (stereo not drawn) | -7.7 | -9.09* | -1.19 | i | i | i | i | i | i
COc1ccccc1Nc1ccc2c(O)cc(S(=O)(=O)O)cc2c1 | · | · | · | · | i | · | · | · | ·
COc1cccc(C(=O)NC(=S)Nc2ccc(Cl)cc2C(=O)O)c1 | -5.1 | i | 1.41 | i | i | i | · | · | ·
Cc1ccc(S(=O)(=O)c2c(N)n(NC(=O)c3ccco3)c3nc4ccccc4nc23)cc1 | -4.2 | i | -0.96 | i | i | i | · | · | ·
CC1Cc2ccccc2N1C(=O)c1ccc(F)c(S(=O)(=O)N2CCOCC2)c1 (stereo not drawn) | · | · | · | · | i | · | · | · | ·
CCOC(=O)Cc1c(C)nc2c(-c3ccc(OC)cc3)c(C)nn2c1C | -10.4 | i | 1.99 | i | i | i | i | i | i
O=C(O)C(=O)/C(=C\c1ccccc1)c1ccc2ccccc2n1 | -11.3 | i | 0.88 | i | i | i | · | · | ·
Cn1cnc2cc(NCc3ccccc3O)ccc21 | 0.9 | i | 0.56 | i | i | i | · | · | ·
N=c1n(CC(=O)c2cccc([N+](=O)[O-])c2)c2ccccc2n1Cc1ccccc1 | -18.2 | i | 0.33 | i | i | i | · | · | ·

Screens as filed in PubChem BioAssay.
